Results from different studies.
Compare with care: the assays were run in different laboratories.
Target: Phosphatidylinositol 4-phosphate 5-kinase type-1 gamma (PIP5K1C, Homo sapiens, UniProt O60331)

Structure (SMILES) | test | conditions | endpoint | result
CC#CC(=O)N1CCC[C@H]1c1nc(-c2ccc(C(=O)Nc3ccccn3)cc2)c2c(N)nccn12 | enzyme activity, inhibitor | 1 µM | inhibition | 0%
CCCCC(=O)Nc1ccc(-c2ccc3ncn(CCC)c(=O)c3c2)cn1 | binding, competition with immobilised ligand | 0.5 µM | remaining binding | 96%
COc1ccc2oc(-c3ccc4nc(N)oc4c3)c/c(=N\c3ccccc3NC(=O)CCN)c2c1 | binding | 1 µM | remaining binding | 102%
CC(C)S(=O)(=O)c1ccc2nccc(Nc3ccc4sc(C5CCCC5)nc4c3)c2c1 | enzyme activity, inhibitor | 1 µM | activity vs control | 105%
COc1ccc2[nH]c3c4[nH]c5ccc(OC)cc5c4c4c(c3c2c1)C(=O)NC4=O | binding | 1 µM | remaining binding | 81%
CO[C@@H]1[C@H](N(C)C(=O)c2ccccc2)C[C@H]2O[C@]1(C)n1c3ccccc3c3c4c(c5c6ccccc6n2c5c31)C(=O)NC4 | enzyme activity, inhibitor | 1 µM | inhibition | 11%
C1=C/COCc2cc(ccc2OCCN2CCCC2)Nc2nccc(n2)-c2cccc(c2)COC/1 | binding | 0.1 µM | remaining binding | 60%
Cc1ccc(NC(=O)c2ccnc(C(F)(F)F)c2)cc1-c1cc(OCCO)nc(N2CCOCC2)c1 | binding | 1 µM | remaining binding | 98%
